# According to ChEMBL document CHEMBL4402566, “2-Substituted α,β-Methylene-ADP Derivatives: Potent Competitive Ecto-5'-nucleotidase (CD73) Inhibitors with Variable Binding Modes” (J Med Chem, 2020):
# Activity calls are given as the source filed them. No cut-off for these calls is given here.
# Biological target: T1, 5'-nucleotidase (Homo sapiens, UniProt P21589)
# Experiment: Inhibition of human CD73
# Conditions: not given
# T1 sequence (P21589 whole entry): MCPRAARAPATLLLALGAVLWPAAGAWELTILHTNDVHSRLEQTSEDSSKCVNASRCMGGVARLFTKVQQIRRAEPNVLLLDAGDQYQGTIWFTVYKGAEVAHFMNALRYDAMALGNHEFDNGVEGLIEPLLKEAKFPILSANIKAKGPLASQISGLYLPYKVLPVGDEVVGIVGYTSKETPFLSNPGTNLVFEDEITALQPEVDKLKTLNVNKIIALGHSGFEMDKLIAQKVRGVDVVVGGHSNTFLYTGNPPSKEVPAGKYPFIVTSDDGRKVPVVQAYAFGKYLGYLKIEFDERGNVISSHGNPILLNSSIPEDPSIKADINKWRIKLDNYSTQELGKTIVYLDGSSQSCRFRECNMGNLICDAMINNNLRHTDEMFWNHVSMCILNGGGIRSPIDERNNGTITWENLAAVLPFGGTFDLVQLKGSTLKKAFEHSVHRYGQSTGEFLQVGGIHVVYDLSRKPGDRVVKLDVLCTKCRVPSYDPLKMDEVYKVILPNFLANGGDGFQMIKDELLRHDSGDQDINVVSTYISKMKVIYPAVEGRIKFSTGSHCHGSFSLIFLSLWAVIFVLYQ
row,Ki [nM],Structure (SMILES)
1,0.318,CN(Cc1ccccc1)c1nc(Cl)nc2c1ncn2[C@@H]1O[C@H](COP(=O)(O)CP(=O)(O)O)[C@@H](O)[C@H]1O

# Biological target: T2, 5'-nucleotidase (Rattus norvegicus, UniProt P21588)
# T2 sequence (P21588 whole entry): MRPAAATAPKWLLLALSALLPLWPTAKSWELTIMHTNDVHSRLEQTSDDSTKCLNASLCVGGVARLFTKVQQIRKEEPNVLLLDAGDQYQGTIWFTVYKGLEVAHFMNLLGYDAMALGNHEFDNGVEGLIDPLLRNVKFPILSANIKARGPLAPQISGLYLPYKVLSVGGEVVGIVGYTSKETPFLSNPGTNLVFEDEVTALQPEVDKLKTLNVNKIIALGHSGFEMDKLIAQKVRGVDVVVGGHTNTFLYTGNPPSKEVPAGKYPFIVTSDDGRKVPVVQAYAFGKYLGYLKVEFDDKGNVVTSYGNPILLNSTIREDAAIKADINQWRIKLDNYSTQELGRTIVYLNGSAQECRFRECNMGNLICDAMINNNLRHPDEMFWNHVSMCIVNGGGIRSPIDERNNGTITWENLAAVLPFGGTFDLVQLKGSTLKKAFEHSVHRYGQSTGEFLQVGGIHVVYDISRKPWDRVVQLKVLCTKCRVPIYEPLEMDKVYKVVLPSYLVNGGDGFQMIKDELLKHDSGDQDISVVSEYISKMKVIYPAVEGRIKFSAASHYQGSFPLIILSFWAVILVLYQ
# Experiment: Inhibition of rat CD73
# Conditions: not given
# Procedure, shortened: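 Recombinant soluble rat CD73 expressed in Sf9 insect cells (1.63 ng per vial). Buffer was 25 mM Tris, 140 mM NaCl, 25 mM NaH2PO4, pH 7.4. […] Stopped with LaCl3/sodium acetate pH 4.0 to precipitate unreacted substrate, then filtered; adenosine in the filtrate counted by scintillation. Ki derived from IC50 by Cheng–Prusoff.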
row,Ki [nM],Structure (SMILES)
1,0.746,CN(Cc1ccccc1)c1nc(Cl)nc2c1ncn2[C@@H]1O[C@H](COP(=O)(O)CP(=O)(O)O)[C@@H](O)[C@H]1O

# Biological target: T2, 5'-nucleotidase
# Experiment: Inhibition of purified recombinant soluble rat CD73 expressed in Sf9 cells [3H]AMP as substrate incubated for 25 mins by scintillation counting method
# Conditions: not given
# Procedure, shortened: (§1)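 Radiometric CD73 assay in 25 mM Tris, 140 mM NaCl, 25 mM NaH2PO4, pH 7.4. Enzyme per vial: rat CD73 1.63 ng, human CD73 0.365 ng, MDA-MB-231 membranes 7.4 ng protein. […] 25 min at 37 °C, shaking. Stopped with cold LaCl3/sodium acetate pH 4.0 to precipitate substrate. Filtrate counted by scintillation. Full curves; Ki from IC50 via Cheng–Prusoff.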
row,Ki [nM],Structure (SMILES)
1,90.6,Nc1nc(N)c2ncn([C@@H]3O[C@H](COP(=O)(O)CP(=O)(O)O)[C@@H](O)[C@H]3O)c2n1
2,65.7,C=CCSc1nc(N)c2ncn([C@@H]3O[C@H](COP(=O)(O)CP(=O)(O)O)[C@@H](O)[C@H]3O)c2n1
3,326,Nc1nc(=O)[nH]c2c1ncn2[C@@H]1O[C@H](COP(=O)(O)CP(=O)(O)O)[C@@H](O)[C@H]1O
4,15.1,Nc1nc(I)nc2c1ncn2[C@@H]1O[C@H](COP(=O)(O)CP(=O)(O)O)[C@@H](O)[C@H]1O

row,Structure (SMILES),Ki [nM]
1,Nc1ncnc2c1ncn2[C@@H]1O[C@H](COP(=O)(O)CP(=O)(O)O)[C@@H](O)[C@H]1O [PHOSPHOMETHYLPHOSPHONIC ACID ADENOSYL ESTER],197

# Biological target: T1, 5'-nucleotidase
# Experiment: Inhibition of purified recombinant soluble human CD73 expressed in Sf9 cells [3H]AMP as substrate incubated for 25 mins by scintillation counting method
# Conditions: not given
# Procedure, shortened: as §1
row,Ki [nM],Structure (SMILES)
1,38.8,Nc1nc(N)c2ncn([C@@H]3O[C@H](COP(=O)(O)CP(=O)(O)O)[C@@H](O)[C@H]3O)c2n1
2,61.9,C=CCSc1nc(N)c2ncn([C@@H]3O[C@H](COP(=O)(O)CP(=O)(O)O)[C@@H](O)[C@H]3O)c2n1
3,3.59,Nc1nc(I)nc2c1ncn2[C@@H]1O[C@H](COP(=O)(O)CP(=O)(O)O)[C@@H](O)[C@H]1O

# Biological target: T1, 5'-nucleotidase
# Experiment: Inhibition of native CD73 in human MDA-MB-231 cell membrane preparations [3H]AMP as substrate incubated for 25 mins by scintillation counting method
# Format: cell membranes
# Conditions: not given
# Procedure, shortened: as §1
row,Ki [nM],Structure (SMILES)
1,35.7,Nc1nc(N)c2ncn([C@@H]3O[C@H](COP(=O)(O)CP(=O)(O)O)[C@@H](O)[C@H]3O)c2n1
2,65.4,C=CCSc1nc(N)c2ncn([C@@H]3O[C@H](COP(=O)(O)CP(=O)(O)O)[C@@H](O)[C@H]3O)c2n1
3,3.33,Nc1nc(I)nc2c1ncn2[C@@H]1O[C@H](COP(=O)(O)CP(=O)(O)O)[C@@H](O)[C@H]1O

row,Structure (SMILES),Ki [nM]
1,Nc1ncnc2c1ncn2[C@@H]1O[C@H](COP(=O)(O)CP(=O)(O)O)[C@@H](O)[C@H]1O [PHOSPHOMETHYLPHOSPHONIC ACID ADENOSYL ESTER],207

# Biological target: T3, Ectonucleotide pyrophosphatase/phosphodiesterase family member 1 (Homo sapiens) (UniProt P22413)
# T3 sequence (whole entry): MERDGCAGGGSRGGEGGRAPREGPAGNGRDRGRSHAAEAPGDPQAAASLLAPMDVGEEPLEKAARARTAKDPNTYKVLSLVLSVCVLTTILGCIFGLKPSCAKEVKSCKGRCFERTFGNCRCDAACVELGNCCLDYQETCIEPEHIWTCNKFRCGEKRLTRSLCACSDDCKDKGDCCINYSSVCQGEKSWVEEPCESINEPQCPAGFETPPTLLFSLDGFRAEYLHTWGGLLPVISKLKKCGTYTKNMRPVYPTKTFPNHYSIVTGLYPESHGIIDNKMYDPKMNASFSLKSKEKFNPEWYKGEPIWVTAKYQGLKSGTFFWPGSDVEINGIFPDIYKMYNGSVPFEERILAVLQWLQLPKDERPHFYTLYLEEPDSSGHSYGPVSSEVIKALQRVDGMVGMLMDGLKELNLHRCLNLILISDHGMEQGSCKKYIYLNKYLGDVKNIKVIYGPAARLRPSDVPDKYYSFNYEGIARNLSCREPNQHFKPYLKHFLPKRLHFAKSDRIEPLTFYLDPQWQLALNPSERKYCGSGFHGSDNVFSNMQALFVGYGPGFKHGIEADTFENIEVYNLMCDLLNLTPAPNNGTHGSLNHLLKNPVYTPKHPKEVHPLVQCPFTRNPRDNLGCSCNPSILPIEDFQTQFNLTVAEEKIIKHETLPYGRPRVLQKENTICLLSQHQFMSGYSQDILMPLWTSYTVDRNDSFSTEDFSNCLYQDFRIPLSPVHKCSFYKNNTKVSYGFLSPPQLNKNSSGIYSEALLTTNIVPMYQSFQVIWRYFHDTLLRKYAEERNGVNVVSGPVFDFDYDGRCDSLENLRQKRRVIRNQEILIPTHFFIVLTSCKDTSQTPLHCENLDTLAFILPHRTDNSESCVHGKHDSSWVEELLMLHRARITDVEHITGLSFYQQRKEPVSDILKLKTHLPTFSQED
# Experiment: Inhibition of human recombinant NPP1 at 10 uM using p-nitrophenyl thymidine monophosphate substrate incubated for 30 mins by colorimetry
# Conditions: not given
row,inhibition,Structure (SMILES)
1,inactive,Nc1nc(I)nc2c1ncn2[C@@H]1O[C@H](COP(=O)(O)CP(=O)(O)O)[C@@H](O)[C@H]1O

# Biological target: Autotaxin (Homo sapiens) (UniProt Q13822)
# Experiment: Inhibition of human recombinant NPP2 at 10 uM using p-nitrophenyl thymidine monophosphate substrate incubated for 30 mins by colorimetry
# Conditions: not given
row,inhibition,Structure (SMILES)
1,inactive,Nc1nc(I)nc2c1ncn2[C@@H]1O[C@H](COP(=O)(O)CP(=O)(O)O)[C@@H](O)[C@H]1O

# Biological target: T4, Ectonucleotide pyrophosphatase/phosphodiesterase family member 3 (Homo sapiens) (UniProt O14638)
# T4 sequence (whole entry): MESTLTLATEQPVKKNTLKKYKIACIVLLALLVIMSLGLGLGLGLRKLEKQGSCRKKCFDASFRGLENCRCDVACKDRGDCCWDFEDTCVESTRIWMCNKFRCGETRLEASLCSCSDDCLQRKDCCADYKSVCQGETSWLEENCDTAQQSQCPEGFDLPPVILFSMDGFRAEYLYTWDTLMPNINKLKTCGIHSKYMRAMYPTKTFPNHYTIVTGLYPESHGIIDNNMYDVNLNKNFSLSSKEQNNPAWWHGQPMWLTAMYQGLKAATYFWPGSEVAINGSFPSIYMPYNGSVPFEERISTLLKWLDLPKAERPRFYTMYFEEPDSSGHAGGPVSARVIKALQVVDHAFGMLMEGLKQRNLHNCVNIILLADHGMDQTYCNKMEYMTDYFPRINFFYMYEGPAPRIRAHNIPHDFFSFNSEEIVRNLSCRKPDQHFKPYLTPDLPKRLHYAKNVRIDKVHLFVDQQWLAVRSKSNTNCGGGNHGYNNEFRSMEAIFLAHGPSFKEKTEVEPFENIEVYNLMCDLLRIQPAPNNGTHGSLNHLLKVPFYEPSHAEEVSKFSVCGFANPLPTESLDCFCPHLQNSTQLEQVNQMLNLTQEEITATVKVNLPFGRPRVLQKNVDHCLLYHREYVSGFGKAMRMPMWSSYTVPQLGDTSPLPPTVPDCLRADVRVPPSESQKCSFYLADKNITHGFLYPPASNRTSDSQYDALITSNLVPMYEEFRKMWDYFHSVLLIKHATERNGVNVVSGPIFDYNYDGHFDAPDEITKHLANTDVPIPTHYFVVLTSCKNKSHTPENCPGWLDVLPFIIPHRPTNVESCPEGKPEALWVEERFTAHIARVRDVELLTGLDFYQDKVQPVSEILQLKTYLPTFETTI
# Experiment: Inhibition of human recombinant NPP3 at 10 uM using p-nitrophenyl thymidine monophosphate substrate incubated for 30 mins by colorimetry
# Conditions: not given
row,inhibition,Structure (SMILES)
1,inactive,Nc1nc(I)nc2c1ncn2[C@@H]1O[C@H](COP(=O)(O)CP(=O)(O)O)[C@@H](O)[C@H]1O

# Biological target: P2Y purinoceptor 1 (Homo sapiens) (UniProt P47900)
# Sequence (P47900 whole entry): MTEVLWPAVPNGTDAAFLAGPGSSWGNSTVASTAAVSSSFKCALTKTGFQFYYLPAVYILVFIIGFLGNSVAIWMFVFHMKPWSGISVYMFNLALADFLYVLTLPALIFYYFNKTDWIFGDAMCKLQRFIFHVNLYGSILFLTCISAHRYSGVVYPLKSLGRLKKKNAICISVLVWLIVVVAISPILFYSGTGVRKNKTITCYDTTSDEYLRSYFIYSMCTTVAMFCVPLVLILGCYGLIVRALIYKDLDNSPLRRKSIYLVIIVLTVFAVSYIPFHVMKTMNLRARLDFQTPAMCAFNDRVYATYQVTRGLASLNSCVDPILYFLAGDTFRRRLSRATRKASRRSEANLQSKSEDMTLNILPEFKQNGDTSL
# Experiment: Activation of recombinant human P2Y1 receptor expressed in human 1321N1 cells assessed as stimulation of calcium mobilization at 10 uM by fluorescence based assay
# Format: functional, cell-based
# Conditions: not given
row,Structure (SMILES),Activity
1,Nc1ncnc2c1ncn2[C@@H]1O[C@H](COP(=O)(O)CP(=O)(O)O)[C@@H](O)[C@H]1O [PHOSPHOMETHYLPHOSPHONIC ACID ADENOSYL ESTER],Active

# System: not listed separately
# Experiment: Metabolic stability in human blood plasma assessed as compound degradation at 200 uM incubated for 5 hrs at 37 degC by LC-MS analysis
# Format: ADME, cell-free
# Conditions: read-out: Drug degradation
# Procedure, shortened: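 Human plasma from healthy donors added to aqueous compound solution, 200 μM final. Incubated at 37 °C for 5 h. Supernatants analysed by LC-MS as percentage of compound remaining over time. Three separate experiments, each in duplicate.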
row,Structure (SMILES),"metabolised at 5 h, 200 µM [%]"
1,Nc1ncnc2c1ncn2[C@@H]1O[C@H](COP(=O)(O)CP(=O)(O)O)[C@@H](O)[C@H]1O [PHOSPHOMETHYLPHOSPHONIC ACID ADENOSYL ESTER],≤ 50
2,Nc1nc(I)nc2c1ncn2[C@@H]1O[C@H](COP(=O)(O)CP(=O)(O)O)[C@@H](O)[C@H]1O,< 25

# System: not listed separately
# Experiment: Metabolic stability in rat liver microsomes assessed as compound degradation at 200 uM after 30 mins in presence of NADPH regenerative system at 37 degC by LC-MS analysis
# Format: ADME, Microsome
# Conditions: read-out: Drug degradation
# Procedure, shortened: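 Rat liver microsomes (2 mg) incubated with compound at 200 μM in 2 mL at 37 °C for various times. Stopped with ice-cold acetonitrile and centrifuged. Supernatant analysed by LC-MS as percentage remaining. Three separate experiments in duplicate.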
row,Structure (SMILES),"metabolised at 0.5 h, 200 µM [%]"
1,Nc1ncnc2c1ncn2[C@@H]1O[C@H](COP(=O)(O)CP(=O)(O)O)[C@@H](O)[C@H]1O [PHOSPHOMETHYLPHOSPHONIC ACID ADENOSYL ESTER],100

# System: not listed separately
# Experiment: Metabolic stability in rat liver microsomes assessed as intact compound level at 200 uM after 2 hrs in presence of NADPH regenerative system at 37 degC by LC-MS analysis
# Format: ADME, Microsome
# Conditions: read-out: Stability
row,"remaining at 2 h, 200 µM [%]",Structure (SMILES)
1,100,Nc1nc(I)nc2c1ncn2[C@@H]1O[C@H](COP(=O)(O)CP(=O)(O)O)[C@@H](O)[C@H]1O

# System: not listed separately
# Experiment: Drug metabolism in rat liver microsomes at 200 uM after 2 hrs in presence of NADPH regenerative system at 37 degC by LC-MS analysis
# Format: ADME, Microsome
# Conditions: read-out: Drug metabolism
row,"metabolised at 2 h, 200 µM [%]",Structure (SMILES)
1,< 40,Nc1nc(I)nc2c1ncn2[C@@H]1O[C@H](COP(=O)(O)CP(=O)(O)O)[C@@H](O)[C@H]1O

# Biological target: P2Y purinoceptor 12 (Homo sapiens) (UniProt Q9H244)
# Sequence (Q9H244 whole entry): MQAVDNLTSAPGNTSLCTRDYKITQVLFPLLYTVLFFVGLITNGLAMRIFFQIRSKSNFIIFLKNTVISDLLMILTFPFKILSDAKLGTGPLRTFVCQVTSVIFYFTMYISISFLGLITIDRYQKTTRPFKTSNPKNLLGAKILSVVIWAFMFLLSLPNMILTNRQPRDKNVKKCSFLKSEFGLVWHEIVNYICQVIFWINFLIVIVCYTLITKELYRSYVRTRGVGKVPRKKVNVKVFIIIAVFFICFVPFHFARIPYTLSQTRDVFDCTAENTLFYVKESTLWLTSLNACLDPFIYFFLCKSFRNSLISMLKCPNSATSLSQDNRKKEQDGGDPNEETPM
# Experiment: Activation of recombinant human P2Y12 receptor expressed in CHOK1 cells assessed as stimulation of beta-arrestin recruitment at 10 uM incubated for 90 mins by luminescence based assay
# Conditions: not given
row,Structure (SMILES),Activity
1,Nc1ncnc2c1ncn2[C@@H]1O[C@H](COP(=O)(O)CP(=O)(O)O)[C@@H](O)[C@H]1O [PHOSPHOMETHYLPHOSPHONIC ACID ADENOSYL ESTER],Active
